rCAG binder – molecules binding r(CAG) RNA repeats; AID 651821; r(CAG) RNA repeat, TO-PRO-1 dye displacement fluorescence; inhibition, % at 3 µM; hit rate 1.3% among 370,000;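 active = inhibition above the plate cutoff, the mean of all test compounds on that plate plus 3 SD, cut at about 35% in these data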;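 also: higher means more dye released from RNA so lower well fluorescence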
UHRF1 MBD2 ctr – UHRF1 methyl-DNA binding inhibition; Q96T88; UHRF1 binding to methylated oligo, TR-FRET; inhibition, % at 4.4 µM; hit rate 0.75% among 370,000; AID 687016; in the data active = inhibition above about 21%;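 also: UHRF1 SRA domain binding a hemimethylated CpG hairpin DNA probe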
LEDGF integ inh – blocks HIV-1 LEDGF/p75-dependent DNA integration; AID 743269; TR-FRET IN-LEDGF/p75 DNA integration, Eu/Cy5; inhibition, % at 3.7 µM; hit rate 0.64% among 370,000;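 active = inhibition above the screen-wide mean plus 3 SD, cut at about 13% in these data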;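 also: signal is the Cy5 over europium emission ratio at 671 and 618 nm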
CSN inh – inhibitors of human CSN-mediated cullin deneddylation. AID 651999. hit rate 0.38% among 360,000. Q92905. inhibition, % at 12.5 µM. Purified CSN, SCF-Nedd8-OG deneddylation, fluorescence polarization;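 active = pattern-corrected inhibition above about 35%, with an unprinted fluorescence ratio check between 0.5 and 1.5, limit read from the data, passing the limit was not always enough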
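Material: human Csn5 produced in HEK293T cells; Input: enzyme 0.24 nM; Reagent: SCFSkp2-Nedd8OG substrate at 10 nM final; Dosing: 12.5 µM compound; Incubation: 90 min reaction at room temperature; Detection: fluorescence polarization of the substrate; Evaluation: % inhibition of substrate cleavage by Csn5; Control set: substrate-only high control, full reaction low control.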
MBD2 DNA inh – inhibitors of human MBD2 binding to methylated oligonucleotide | Q9UBB5 | TR-FRET | inhibition, % at 4.4 µM | hit rate 0.31% among 370,000 | AID 686964; in the data active = inhibition above about 13%
ATG4B inh – blocks human ATG4B protease cleavage of LC3 substrate. Q9Y4P1. ATG4B cleavage of LC3-PLA2, NBD-HPC fluorescence, 1 h. inhibition, % at 8.33 µM. hit rate 0.51% among 340,000; in the data active = inhibition above about 40%
CSN deneddyl val – validation of inhibitors of human CSN-mediated cullin deneddylation | shares compounds with CSN inh | Csn5 deneddylation of SCF-Nedd8OG, fluorescence polarization, 90 min | inhibition, % at 16.6 µM | hit rate 62% among 540 | AID 720654; in the data active = inhibition above about 50%
MMP2 cntr CSN – counter-screen for CSN deneddylation inhibitors: human MMP-2 inhibition. shares compounds with CSN inh. recombinant MMP-2, FRET substrate fluorescence, 60 min. inhibition, % at 16.6 µM. hit rate 33% among 540;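 active = corrected plate-normalized z-score of 5 or more, or -5 or less, or inhibition of 15% or more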
Target sequence (P08253 whole entry, looked up): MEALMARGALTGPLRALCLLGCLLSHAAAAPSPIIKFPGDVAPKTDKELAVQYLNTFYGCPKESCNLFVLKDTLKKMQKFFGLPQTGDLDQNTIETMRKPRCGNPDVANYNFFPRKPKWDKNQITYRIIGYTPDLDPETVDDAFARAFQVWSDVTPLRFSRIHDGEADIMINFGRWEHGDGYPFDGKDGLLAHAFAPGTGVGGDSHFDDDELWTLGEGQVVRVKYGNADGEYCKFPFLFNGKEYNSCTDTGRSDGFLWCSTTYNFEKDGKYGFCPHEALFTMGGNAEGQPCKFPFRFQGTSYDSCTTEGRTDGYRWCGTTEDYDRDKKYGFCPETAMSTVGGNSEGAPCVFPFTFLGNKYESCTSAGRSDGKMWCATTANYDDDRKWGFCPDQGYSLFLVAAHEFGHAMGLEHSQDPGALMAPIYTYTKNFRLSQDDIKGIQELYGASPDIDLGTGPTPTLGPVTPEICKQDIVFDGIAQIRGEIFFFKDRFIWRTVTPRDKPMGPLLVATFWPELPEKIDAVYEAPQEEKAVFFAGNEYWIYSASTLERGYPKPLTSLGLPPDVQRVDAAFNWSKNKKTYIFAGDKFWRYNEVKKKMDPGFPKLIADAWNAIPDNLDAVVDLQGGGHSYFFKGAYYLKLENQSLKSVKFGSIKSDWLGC
Thrombin counter – counter-screen for CSN deneddylation inhibitors: bovine thrombin inhibition. inhibition, % at 16.6 µM. bovine thrombin cleavage of Ub4-pepOG, fluorescence polarization. AID 720656. shares compounds with CSN inh. hit rate 49% among 540;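 active = inhibition at or above a set limit, with a fluorescence interference ratio between 0.5 and a set maximum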
Each line names hits and unclear results; the compound was inactive in the other large screens (follow-up assays come after a bar, where shown). In the library only some 3.1% were active in any assay of this set; here they are far more common.

CCN1CCCCC(NC(=O)c2ccccc2OC)C1=O (stereo unspecified)	none (no result: CSN inh, ATG4B inh)
Oc1ccc(/C=N/Nc2ccnc3cc(Cl)ccc23)cc1O	none
O=C1/C(=C\c2ccc(O)cc2)SC(=S)N1/N=C/c1ccc(O)cc1	CSN inh 94 | CSN deneddyl val inactive | MMP2 cntr CSN inactive | Thrombin counter 86
N#C/C(=C\c1ccc(N2CCOCC2)o1)C(=O)NCCc1ccccc1	CSN inh 98 | CSN deneddyl val active | MMP2 cntr CSN inactive | Thrombin counter inactive
CCOCCCNc1nc2c(C)cccn2c(=O)c1/C=C1\SC(=S)N(CC(C)C)C1=O	CSN inh 47 | CSN deneddyl val 76 | MMP2 cntr CSN inactive | Thrombin counter 20
CC[n+]1c(/C=C/N(C)c2ccccc2)oc2ccc(F)cc21	CSN inh 37 | CSN deneddyl val 122 | MMP2 cntr CSN inactive | Thrombin counter 47
CCOC(=O)/C(C#N)=C/C=C1\C=Cc2ccccc2N1CC	CSN inh 44 | CSN deneddyl val 99 | MMP2 cntr CSN inactive | Thrombin counter 55
Cc1ccc(S(=O)(=O)Cc2ccc(C(=O)O)o2)cc1	UHRF1 MBD2 ctr 22, CSN inh 35 | CSN deneddyl val 64 | MMP2 cntr CSN 22 | Thrombin counter inactive
O=[N+]([O-])c1cc2c(c([N+](=O)[O-])c1)Nc1ccccc1O2	none (no result: ATG4B inh)
O=C(O)CN1C(=O)/C(=C/c2ccsc2)SC1=S	none
COc1cc(C2C(C#N)=C(N)Oc3cc(N(C)C)ccc32)cc2c1OCO2 (stereo unspecified)	CSN inh 36 | CSN deneddyl val 86 | MMP2 cntr CSN inactive | Thrombin counter 20
O=c1c2c3c(sc2[nH]c(=S)n1Cc1ccco1)CCC3	CSN inh 45 | CSN deneddyl val 92 | MMP2 cntr CSN 34 | Thrombin counter inactive
O=C(NCc1cc(C(F)(F)F)ccc1Cl)c1cccc2c1C(=O)c1ccc(N3CCC(N4CCCCC4)CC3)cc1S2(=O)=O	CSN inh 82 (no result: ATG4B inh) | CSN deneddyl val inactive | MMP2 cntr CSN inactive | Thrombin counter 46
CC(C)c1ccc(C(=O)Nc2cc(Cl)ccc2C(=O)O)cc1	none (no result: rCAG binder, CSN inh, ATG4B inh)
CCOC(=O)[C@]12CCCC=C1N(Cc1ccc(OC)cc1)C(=O)[C@@H]2CC(=O)NCCC(C)C	none (no result: CSN inh, ATG4B inh)
O=C(O)C(Cc1ccc(O)cc1)N1C(=O)c2ccccc2C1=O (stereo unspecified)	none
Cc1cc(Oc2ccc(C(C)(C)C)cc2)nc(N2CCOCC2)n1	none
CC1=C2NC(N)=[N+](Cc3ccc4c(c3)OCO4)CC2n2c(=O)n(-c3ccccc3)c(=O)n2C1 (stereo unspecified)	none (no result: CSN inh, ATG4B inh)
Cc1cc(N2CCN(C)CC2)ccc1NC(=O)c1cccc(S(=O)(=O)N2CCc3ccccc3C2)c1	CSN inh 108 | CSN deneddyl val 53 | MMP2 cntr CSN inactive | Thrombin counter inactive
Cc1ccc(CNC(=O)Cc2nc3nc(C)cc(C)n3n2)cc1	none
CCCCNC1=CC(=O)C(=O)c2ccccc21	CSN inh 48 | CSN deneddyl val 87 | MMP2 cntr CSN inactive | Thrombin counter inactive
Cn1c(-c2ccc(C=O)s2)nc2c3ccccc3c3ccccc3c21	CSN inh 46.6 | MMP2 cntr CSN inactive | Thrombin counter inactive
CCOc1cc(/C=C(/C#N)C(=O)Nc2ccc(O)cc2)cc(Br)c1O	CSN inh 63 | CSN deneddyl val inactive | MMP2 cntr CSN inactive | Thrombin counter 68
COc1ccc(CN(CC#Cc2ccc(C)cc2)C(N)=NC(=O)CCc2ccccc2)c(OC)c1	none (no result: CSN inh, ATG4B inh)
O=C(N/N=C/C=C\c1ccco1)c1cccnc1	none
CN(C)c1ccc(/C=C2\CCC/C(=C\c3ccccc3)C2=O)cc1	CSN inh 73 | CSN deneddyl val 91 | MMP2 cntr CSN inactive | Thrombin counter 36
CCOc1ccc(NC(=O)/C(C#N)=C/c2ccc(N3CCCC3)c(C)c2)cc1	CSN inh 46 | CSN deneddyl val 99 | MMP2 cntr CSN inactive | Thrombin counter 25
O=C(O)c1ccccc1-c1ccc(/C=C2\SC(=O)N(c3ccccc3)C2=O)o1	none
CC1=NN(c2ccccc2)C(=O)/C1=C\C=C1/N(C)c2ccccc2C1(C)C	CSN inh 80 | CSN deneddyl val 65 | MMP2 cntr CSN inactive | Thrombin counter 71
COc1cc(N2CCCC2)c(OC)cc1/C=C(/C#N)c1ccc(Br)cc1	CSN inh 60.0 | CSN deneddyl val 90.0 | MMP2 cntr CSN inactive | Thrombin counter 22.1
Nc1cccc2c1C(=O)N(C(=O)/C=C/c1cccc(F)c1)C2=O	none
COC(=O)[C@H](C(C)C)N1CCc2nnn(CC3CCCCC3)c2-c2ccccc2S1(=O)=O	none (no result: CSN inh, ATG4B inh)
COc1ccc(-c2coc3c(C)c4oc(=O)c(CCC(=O)O)c(C)c4cc23)cc1	none (no result: rCAG binder, UHRF1 MBD2 ctr, LEDGF integ inh, MBD2 DNA inh)
O=C1C(=O)c2cccnc2-c2ncccc21	CSN inh 59.0 (no result: ATG4B inh) | CSN deneddyl val inactive | MMP2 cntr CSN inactive | Thrombin counter inactive
Cc1c(C(=O)O)sc2nc(-c3cccs3)cc(C(F)(F)F)c12	none
CCOc1ccc(-n2c(SCC(=O)Nc3cccc4ccccc34)nnc2-c2ccncc2)cc1	none (no result: CSN inh, ATG4B inh)
COc1cc(/C=C2\SC(=S)N(NC(=O)c3cccnc3)C2=O)ccc1O	CSN inh 38.8 | CSN deneddyl val 65.1 | MMP2 cntr CSN inactive | Thrombin counter 35.1
CC(=O)NN1C(=O)/C(=C\c2ccc(O)cc2)SC1=S	CSN inh 96 | CSN deneddyl val inactive | MMP2 cntr CSN inactive | Thrombin counter 73
S=c1[nH]nc(COc2ccccc2)n1/N=C/c1ccc(Br)cc1	none
COCCn1c(SCc2nc3sc(C(=O)OC)c(C)c3c(=O)[nH]2)nc2ccccc21	none
CCN1/C(=C\c2ccc3cc(C)ccc3[n+]2CC)Sc2cc(C)c(C)cc21	CSN inh 66 | CSN deneddyl val inactive | MMP2 cntr CSN 20 | Thrombin counter 113
C#CCN1C(=O)S/C(=C/C=C/c2ccc(N(C)C)cc2)C1=O	CSN inh 59.4 | CSN deneddyl val 53.6 | MMP2 cntr CSN -68.7 | Thrombin counter 70.9
COc1ccc(C2CC2/C(=N/O)c2ccccc2)cc1 (stereo unspecified)	none

High-throughput results as filed in PubChem.
